High-throughput results: PubChem, several laboratories
Only some compounds are listed: those with a hit (about 1.3% of all), similar ones and a draw of the others.
NR2E3 ag-1: NR2E3 agonists in two-hybrid cells, primary screen, cell-based, luminescence, CHO-S, Gal4-NCOR/VP16-NR2E3; Photoreceptor-specific nuclear receptor (Homo sapiens), Q9Y5X4; luciferase; inhibition of corepressor binding, % at 3.98 µM; 360,000 tested, 0.35% active; AID 602229, 2012;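 active = inhibition above the mean of all tested compounds plus 3 SD, cut at about 70% in these data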;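 also: 0% = DMSO with NR2E3 transfected cells and 100% = cells lacking NR2E3 construct; higher means lower luciferase signal from less NR2E3 corepressor binding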
Target sequence (Q9Y5X4 whole entry, looked up, the tested form may be a part): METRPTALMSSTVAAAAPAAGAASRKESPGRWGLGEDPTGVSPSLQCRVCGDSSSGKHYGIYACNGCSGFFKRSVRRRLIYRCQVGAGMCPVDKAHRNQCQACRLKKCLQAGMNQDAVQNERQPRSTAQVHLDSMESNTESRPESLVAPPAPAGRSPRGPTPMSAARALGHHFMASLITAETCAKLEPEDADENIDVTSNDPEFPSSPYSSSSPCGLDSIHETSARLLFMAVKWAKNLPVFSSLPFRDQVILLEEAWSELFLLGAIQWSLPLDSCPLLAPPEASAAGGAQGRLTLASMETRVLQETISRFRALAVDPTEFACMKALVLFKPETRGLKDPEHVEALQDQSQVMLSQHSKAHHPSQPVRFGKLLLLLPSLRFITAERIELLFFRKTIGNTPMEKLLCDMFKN
GASC-1 inh: inhibitors of GASC-1 histone demethylase, primary screen, biochemical, fluorescence, DELFIA europium | Lysine-specific demethylase 4C (Homo sapiens), Q9H3R0 | GST-JMJD2C(1-420) H3K9me3 demethylation | inhibition, % at 2.35 µM | 330,000 tested, 0.069% active;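 active = more than half of a compound's replicate wells show inhibition beyond 50%, single wells judged on their own value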;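 also: signal counts dimethyl H3K9 product captured on neutravidin plate; 0% = median of DMSO wells and 100% = 0.3 times that DMSO median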
EP2 antag: human EP2 receptor antagonists, primary screen, TR-FRET cAMP, C6 glioma cells; AID 1422, 2008; C6 glioma cells expressing human EP2; cells stimulated with saturating PGE2; inhibition, % at 25 µM; 260,000 tested, 0.52% active;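 active = percent inhibition above 40 after rounding to a whole number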;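 also: rat C6 glioma host cells with rolipram phosphodiesterase inhibitor present; the protocol text gives 20 µM as final concentration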
NR2E3 ag-2: inhibitors of NR2E3-RetCOR corepressor binding, primary screen, NR2E3 agonist project, biochemical, TR-FRET, GST-NR2E3, biotin-RetCOR. AID 2300, 2010. 1536-well. 320,000 tested, 0.12% active. inhibition of corepressor binding, % at 4.78 µM;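 active = percent inhibition above the cutoff of mean plus 3 SD of all tested compounds, set per screening campaign, cut at about 20% in these data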;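 also: 0% = DMSO wells and 100% = biotin wells as full block of FRET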
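Test system – NR2E3–RetCOR corepressor complex · Quantity – NR2E3 fusion 1.35 nM · Buffer or medium – Tris pH 7.5 · Incubation – Compound–protein incubation for 5 h at 4 °C · Technique – TR-FRET, Eu(K)-anti-GST donor, streptavidin-D2 acceptor, ex 340, em 617/671 nm · Evaluation – percent inhibition of 671/617 nm emission ratio versus biotin and DMSO controls · Plate – 1536-well format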
Furin inh: human furin inhibitors, primary screen, biochemical, fluorescence intensity; P09958; purified furin, fluorogenic substrate cleavage; inhibition, % at 20 µM or 30 µM; 220,000 tested, 0.061% active; AID 463115, 2010; in the data active = inhibition above about 25%
EP2 mod: EP2 receptor modulators, cAMP readout, primary screen, cell-based, HTRF cAMP, PGE2 stimulation | Prostaglandin E2 receptor EP2 subtype (Homo sapiens), P43116 | EP2-expressing cells, cAMP HTRF FRET, PGE2 co-stimulation | induction, % at 25 µM | 260,000 tested, 0.83% active;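 active = compounds whose cAMP rise, as percent of the full-agonist control response, exceeds 60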;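 also: rat C6 glioma line stably carrying human EP2 under a CMV promoter; the protocol text gives 20 µM as final concentration; 100% = response of wells given 1 µM PGE2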
EP2 confirm: cAMP induction in EP2, EP4, beta2-AR and parental cells, confirmation, counter-screen for EP2 modulator project, cell-based, five parallel assays, C6 glioma, HEK293; calls only at 20 µM (by protocol); cAMP HTRF induction; plus low (about EC15) PGE2 agonist; 1,300 tested, 47% active; shares compounds with EP2 mod;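 active = cAMP induction above 50% in the main assay while under 30% in all four parallel counter assays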;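 also: rat C6 glioma cells stably expressing human EP2 receptor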
Numbers without * were called inactive; i = inactive; / = not tested or not shown; + = active, no number.

SMILES	NR2E3 ag-1	GASC-1 inh	EP2 antag	NR2E3 ag-2	Furin inh	EP2 mod	EP2 confirm
COc1cc2sc(NC(=O)c3cc(OC)c(OC)c(OC)c3)nc2cc1Cl	/	/	14.6	/	/	14.4	/
O=c1[nH]c2ccc(Cl)cc2c(-c2ccccc2)c1N1CCOCC1	17.9	-1.4	4.9	0.8	-26.2	68.9*	i
CC(=O)NC(CCS(C)(=O)=O)C(=O)Nc1ccccc1 (stereo unspecified)	-8.7	-14.0	7.9	1.1	-21.8	7.6	/
c1ccc(Cc2nc3ccccc3n2Cc2ccccc2)cc1	0.8	-0.5	3.2	1.1	-15.7	75.2*	+
Cc1ccc(-c2nnn(CC(=O)N(Cc3cccs3)C(C(=O)NC3CCCC3)c3ccncc3)n2)cc1 (stereo unspecified)	-3.6	-2.8	17.9	-0.1	-3.5	72.0*	i
CCOC(=O)Cc1csc(NC(=O)Cc2ccccc2)n1	-11.7	-5.0	4.8	-0.1	-18.6	-8.0	/
Clc1nssc1=Nc1ccccc1	-26.8	/	7.3	/	-31.9	-92.6	/
O=C(NC1CC1)c1cc2c(s1)-c1ccccc1OC2	-28.2	9.9	13.4	2.9	-297.0	2.8	/
CCN(CC)P(=O)(Nc1ccccc1Br)c1ccc(N(C)C)cc1NC(=O)c1ccco1 (stereo unspecified)	-5.1	-37.2	5.2	-1.0	-18.7	65.9*	i
CN(C)C(CNC(=O)c1ccc(Br)cc1)c1ccco1 (stereo unspecified)	-39.6	4.2	/	-0.9	/	/	/
O=C(Nc1nnc(C2CCCO2)s1)c1cc2ccccc2o1 (stereo unspecified)	/	/	6.8	/	/	-22.0	/
O=C(C1CCN(S(=O)(=O)c2cccc3nsnc23)CC1)N1CC=C(c2ccccc2)CC1	6.2	-45.2	/	0.7	-3.5	-38.1	/
CCN(CC)C(=O)CSc1nnc(-c2ccco2)n1-c1ccccc1OC	/	/	14.6	/	/	-27.9	/
CCn1c(CSc2nc(C)cc(C)n2)nnc1SCC(=O)Nc1c(C)cc(C)cc1C	/	/	6.7	/	/	9.9	/
COc1ccc(CNC(=O)[C@@H]2C=CCN2c2c3c(nc4ncnn24)CCC3)cc1	/	/	5.9	/	/	-46.1	/
CC[C@H](Cn1nc(-c2cccs2)ccc1=O)NC(=O)C1CCCCC1	/	/	12.3	/	/	25.2	/
CCOC(=O)C(C)n1cnc2scc(-c3ccccc3)c2c1=O (stereo unspecified)	/	/	8.2	/	/	20.0	/
O=C(Nc1nncs1)Nc1cccc2ccccc12	/	/	14.6	/	/	-66.4	/
Clc1ccccc1Cn1c(/C=C/c2ccco2)nc2ccccc21	-1.5	-0.7	8.8	-1.6	-32.4	70.6*	i
Cn1nc(-c2ccccc2)c(-c2nc(-c3cccc(C(F)(F)F)c3)no2)c1Cl	6.9	8.7	9.5	3.4	-19.0	51.2	i
COc1ccc(/C=C/C(=O)c2nc3ccccc3n2CC(=O)c2ccc(OC)cc2)cc1	-7.8	-1.5	12.2	1.0	-14.4	-0.5	/
CN(Cc1cccs1)c1ncnc2sccc12	32.2	0.4	12.2	0.3	1.1	-22.1	/
CC[n+]1c(/C=C/c2ccc(N(C)C)cc2)ccc2cc(C)ccc21	/	/	20.4	/	/	-67.5	/
O=C(c1ccc(Cl)cc1)c1oc2ccccc2c1CS(=O)c1ccc(Cl)cc1 (stereo unspecified)	9.5	16.8	8.6	-1.2	-4.5	72.6*	+
C=CCNC(=S)NNc1nc(Nc2ccccc2)nc(N2CCCCC2)n1	29.7	16.9	11.0	5.0	-26.3	74.4*	i
SMILES	NR2E3 ag-1	GASC-1 inh	EP2 antag	NR2E3 ag-2	Furin inh	EP2 mod	EP2 confirm
Clc1ccc(Cn2c(NCc3ccncc3)nc3ccccc32)cc1	/	/	6.3	/	/	-46.2	/
Cc1ccc(S(=O)(=O)Nc2ccc(Cl)cc2C(=O)c2ccc(F)cc2)cc1	-14.8	6.1	20.1	-1.5	-16.7	67.0*	i
CCOP(=O)(OCC)c1nc(-c2cccc3ccccc23)oc1NCCc1ccc(OC)cc1	-9.9	4.7	5.4	-1.0	-100.2	56.0	i
CC1CCN(c2nc3c(c(=O)[nH]2)CN(Cc2coc4ccccc4c2=O)CC3)CC1	/	/	9.2	/	/	-23.2	/
CCc1c(C)c2ccc(O)c(CN(C)C)c2oc1=O	-28.4	7.4	6.0	0.6	-117.7	13.4	/
COc1c(O)cc2oc3cc(O)c(CC=C(C)C)c(O)c3c(=O)c2c1CC=C(C)C	/	/	16.3	/	/	51.1	i
O=C(NC1CCCc2c1cnn2-c1ccc(F)cc1F)c1ccccn1 (stereo unspecified)	-2.4	7.8	45.4*	1.7	-18.9	-28.6	/
CN(Cc1cccs1)c1nc(-c2cccnc2)nc2ccccc12	13.4	2.8	4.0	1.4	-17.2	74.0*	+
C=CCc1cc(C=O)cc(OC)c1OCc1ccc(Cl)cc1	-17.1	-3.6	1.6	-1.3	-9.2	83.1*	+
CCCCNc1nc2c(S(=O)(=O)c3ccccc3)nnn2c2ccccc12	15.1	/	26.9	7.6	-28.3	68.8*	i
Cc1ccc(C)n1-c1ccc(N(C)C)cc1	-23.2	3.3	16.3	-5.3	-33.7	66.0*	i
COc1ccc2c(C)cc(SCC(=O)Nc3ncc(Cl)cc3Cl)nc2c1	-3.6	2.2	13.6	0.5	-6.0	67.8*	i
CC(C)c1nc2sc3c(=O)[nH]c(=S)[nH]c3c2c2c1CCC2	/	2.8	13.7	/	-19.8	39.9	/
C/C(CCc1oc2ccc(Cl)cc2c1-c1ccc(C)o1)=N\O	-16.1	7.4	5.7	-0.2	-13.3	65.0*	+
O=C(OCc1ccccc1Cl)c1ccccc1C(=O)c1ccccc1	-33.0	-5.8	3.8	3.1	-1.9	81.9*	+
CCc1ccccc1NC(=O)CSc1nnc(C2CC2)n1CC	/	/	9.5	/	/	-12.6	/
CC(=O)N1c2ccccc2C(C)(c2ccccc2)CC1(C)C (stereo unspecified)	10.4	-19.2	7.7	-0.3	-0.5	77.9*	+
COc1cc2cc(CN(CCCN(C)C)C(=O)Nc3ccccc3)c(=O)[nH]c2cc1OC	/	/	5.4	/	/	18.6	/
CCc1ncc(CN2CCc3cc(OC)c(OC)cc3C2c2ccccc2)cn1 (stereo unspecified)	/	/	3.0	/	/	12.3	/
CNC(=O)CSc1nnc(CNc2cccc(C(F)(F)F)c2)n1Cc1ccco1	/	/	8.5	/	/	6.8	/
O=c1[nH]ncc2c3ccccc3n(Cc3cccc(Cl)c3)c12	12.8	-0.8	7.6	1.1	-22.9	59.8	i
CCN1C(=O)c2cccc3c(NC(=O)C(C)(C)C)ccc1c23	-23.4	-7.9	50.2*	-0.1	-31.6	-11.3	/
